Key:
[1] = biological target: T1, SUMO-activating enzyme (Homo sapiens, UniProt Q9UBT2); experiment: Inhibition of recombinant SAE (unknown origin) assessed as reduction in transfer of SUMO1 to UBC9 using SUMO1 as a substrate in presence of ATP at Km concentration by HTRF assay; type: protein-complex assay
Method in brief: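 HTRF transthiolation assay measuring transfer of SUMO1 to UBC9, the E2 for SAE.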

[2] = Inhibition of recombinant UAE (unknown origin) in presence of ATP at Km concentration by HTRF assay; parameters: species or system Homo sapiens
[3] = biological target: T2, NEDD8 activating enzyme (Homo sapiens, UniProt Q8TBC4); experiment: Inhibition of recombinant NAE (unknown origin) in presence of ATP at Km concentration by HTRF assay; type: protein-complex assay
T2 sequence (Q8TBC4 whole entry): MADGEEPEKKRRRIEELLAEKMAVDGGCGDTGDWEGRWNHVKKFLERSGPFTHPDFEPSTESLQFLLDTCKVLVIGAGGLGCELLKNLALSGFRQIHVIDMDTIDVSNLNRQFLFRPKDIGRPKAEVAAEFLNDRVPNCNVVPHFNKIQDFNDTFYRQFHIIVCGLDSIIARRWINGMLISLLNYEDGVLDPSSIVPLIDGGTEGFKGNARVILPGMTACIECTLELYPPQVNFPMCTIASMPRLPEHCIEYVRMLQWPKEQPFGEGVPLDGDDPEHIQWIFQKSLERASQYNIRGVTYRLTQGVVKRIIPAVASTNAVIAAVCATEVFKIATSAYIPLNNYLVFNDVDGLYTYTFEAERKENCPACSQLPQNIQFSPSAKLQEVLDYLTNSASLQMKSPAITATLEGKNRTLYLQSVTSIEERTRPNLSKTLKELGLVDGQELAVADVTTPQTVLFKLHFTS
T2 sequence (Q13564 whole entry): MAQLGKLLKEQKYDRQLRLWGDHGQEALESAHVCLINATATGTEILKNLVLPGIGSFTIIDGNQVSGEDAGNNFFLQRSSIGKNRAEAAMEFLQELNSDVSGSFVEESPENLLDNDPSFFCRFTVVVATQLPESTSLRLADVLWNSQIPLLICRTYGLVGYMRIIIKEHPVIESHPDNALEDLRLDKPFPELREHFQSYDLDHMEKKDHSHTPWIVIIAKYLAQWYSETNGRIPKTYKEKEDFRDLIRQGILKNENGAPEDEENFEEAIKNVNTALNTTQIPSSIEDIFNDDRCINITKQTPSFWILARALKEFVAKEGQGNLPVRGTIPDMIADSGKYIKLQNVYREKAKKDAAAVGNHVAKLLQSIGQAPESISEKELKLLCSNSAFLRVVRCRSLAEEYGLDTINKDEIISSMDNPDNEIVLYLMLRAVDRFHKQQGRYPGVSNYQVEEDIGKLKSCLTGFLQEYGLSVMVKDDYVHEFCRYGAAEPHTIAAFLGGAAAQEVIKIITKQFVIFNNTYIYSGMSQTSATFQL

[4] = biological target: T1, SUMO-activating enzyme; experiment: Inhibition of SAE in human HCT116 cells assessed as reduction in redistribution of SUMO2/3 proteins from nucleus to cytosol incubated for 4 hrs by immunofluorescence assay; type: cell-based, HCT-116
Method in brief: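 HCT-116 cells exposed to compound across a concentration range for 4 h, then stained with anti-SUMO2/3 monoclonal antibody. Automated imaging scored the nuclear (inner) to cytoplasmic (outer) SUMO2/3 ratio. IC50 taken from the dose response.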

[5] = biological target: T1, SUMO-activating enzyme; experiment: Inhibition of SAE in human HCT116 cells assessed as redistribution of SUMO2/3 proteins from nucleus to cytosol preincubated for 2 hrs followed by compound washout and measured immediately by immunofluorescence assay; type: cell-based, HCT-116
Method in brief: (§1)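 Washout format of the SUMO2/3 immunofluorescence assay in HCT116 cells. Cells were exposed to a range of concentrations for 2 h, then washed free of compound.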

[6] = biological target: T1, SUMO-activating enzyme; experiment: Inhibition of SAE in human HCT116 cells assessed as redistribution of SUMO2/3 proteins from nucleus to cytosol preincubated for 2 hrs followed by compound washout and measured after 8 hrs by immunofluorescence assay; type: cell-based, HCT-116; method in brief: as §1
[7] = biological target: T1, SUMO-activating enzyme; experiment: Inhibition of SAE (unknown origin) using SUMO1 as substrate incubated for 60 mins in presence of ATP and PPi by pyrophosphate exchange assay; type: protein-complex assay
Method in brief: (§2)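 Pyrophosphate exchange assay of E1 activity at 1 mM ATP. Substrates were SUMO1 or SUMO2 for SAE, Ub for UAE and Nedd-8 for NAE.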

[8] = biological target: T1, SUMO-activating enzyme; experiment: Inhibition of SAE (unknown origin) using SUMO2 as substrate incubated for 60 mins in presence of ATP and PPi by pyrophosphate exchange assay; type: protein-complex assay; method in brief: as §2
[9] = Inhibition of UAE (unknown origin) using Ub as substrate incubated for 60 mins in presence of ATP and PPi by pyrophosphate exchange assay; parameters: species or system Homo sapiens; method in brief: as §2
[10] = biological target: T2, NEDD8 activating enzyme; experiment: Inhibition of NAE (unknown origin) using Nedd-8 as substrate incubated for 60 mins in presence of ATP and PPi by pyrophosphate exchange assay; type: protein-complex assay; method in brief: as §2
[11] = biological target: T1, SUMO-activating enzyme; experiment: Inhibition of SAE in human HCT116 cells assessed as reduction in conjugation of SUMO proteins to UBC9 by Western blot analysis; type: cell-based, HCT-116
Method in brief: (§3)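 HCT116 cells, quantitative Western blot of E2–UBL conjugates. Read-outs were SUMO–UBC9 for SAE, ubiquitin–[…] for UAE and Nedd-8–[…] for NAE.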

[12] = biological target: T2, NEDD8 activating enzyme; experiment: Inhibition of NAE in human HCT116 cells assessed as reduction in conjugation of Nedd8 […] by Western blot analysis; type: cell-based, HCT-116; method in brief: as §3

T1 sequence (Q9UBE0 whole entry): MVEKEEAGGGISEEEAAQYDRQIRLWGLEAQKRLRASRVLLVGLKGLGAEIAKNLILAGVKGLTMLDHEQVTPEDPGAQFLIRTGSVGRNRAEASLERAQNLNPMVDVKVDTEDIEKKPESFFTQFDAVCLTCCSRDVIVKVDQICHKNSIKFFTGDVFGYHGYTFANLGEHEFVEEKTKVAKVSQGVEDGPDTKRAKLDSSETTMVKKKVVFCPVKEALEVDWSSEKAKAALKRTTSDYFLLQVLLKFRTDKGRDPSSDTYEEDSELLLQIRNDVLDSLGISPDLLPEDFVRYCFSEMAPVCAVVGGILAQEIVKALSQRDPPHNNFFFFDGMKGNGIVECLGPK
T1 sequence (Q9UBT2 whole entry): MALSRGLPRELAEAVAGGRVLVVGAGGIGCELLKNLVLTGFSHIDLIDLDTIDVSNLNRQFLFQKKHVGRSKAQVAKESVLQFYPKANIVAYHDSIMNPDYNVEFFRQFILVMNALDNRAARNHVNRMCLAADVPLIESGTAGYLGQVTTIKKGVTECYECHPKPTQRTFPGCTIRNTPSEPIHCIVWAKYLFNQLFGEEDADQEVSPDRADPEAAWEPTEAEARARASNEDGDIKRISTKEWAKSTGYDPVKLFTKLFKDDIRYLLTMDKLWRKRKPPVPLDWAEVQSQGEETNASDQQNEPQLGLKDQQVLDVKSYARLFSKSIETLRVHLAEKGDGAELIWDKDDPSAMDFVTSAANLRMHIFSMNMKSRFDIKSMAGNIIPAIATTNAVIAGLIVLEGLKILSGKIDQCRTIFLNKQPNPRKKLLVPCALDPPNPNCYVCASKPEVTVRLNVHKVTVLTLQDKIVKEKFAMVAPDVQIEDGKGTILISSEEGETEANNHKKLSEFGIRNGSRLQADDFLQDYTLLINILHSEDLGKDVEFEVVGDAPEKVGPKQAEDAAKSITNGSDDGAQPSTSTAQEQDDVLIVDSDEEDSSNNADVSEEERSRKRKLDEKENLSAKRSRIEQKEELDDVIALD

SMILES | IC50 [2] | IC50 [3] | IC50 [9] | IC50 [10] | IC50 [12] | IC50 [1] | IC50 [4] | IC50 [5] | IC50 [6] | IC50 [7] | IC50 [8] | IC50 [11]
CC(O)(c1csc(C(=O)c2cncnc2N[C@@H]2C[C@H](COS(N)(=O)=O)[C@@H](O)[C@H]2O)c1)c1cccc(Br)n1 (some centres undefined) | 616 nM | 31 nM | – | – | – | 0.1 nM | 47 nM | 251 nM | 361 nM | – | – | –
NS(=O)(=O)OC[C@H]1C[C@@H](Nc2ncncc2C(=O)c2ccn(Cc3ccccc3)n2)C[C@@H]1O | > 1000 nM | 190 nM | > 1000 nM | 2600 nM | > 5000 nM | 2 nM | 71 nM | – | – | 11 nM | 69 nM | 13 nM
NC(c1cccc(Cl)c1)c1csc(C(=O)c2cncnc2N[C@@H]2C[C@H](COS(N)(=O)=O)[C@@H](O)C2)c1 (stereo in doubt; 33) | – | > 1000 nM | – | – | – | 0.7 nM | 50 nM | 83 nM | 499 nM | – | – | –
CC(N)(c1cccc(Cl)c1)c1csc(C(=O)c2cncnc2N[C@@H]2C[C@H](COS(N)(=O)=O)[C@@H](O)C2)c1 (some centres undefined) | > 1000 nM | > 1000 nM | – | – | – | 0.3 nM | 16 nM | 29 nM | 101 nM | – | – | –
CC(O)(c1cccc(Cl)c1)c1csc(C(=O)c2cncnc2N[C@@H]2C[C@H](COS(N)(=O)=O)[C@@H](O)C2)c1 (some centres undefined) | > 1000 nM | 343 nM | – | – | – | 0.2 nM | 12 nM | 19 nM | 233 nM | – | – | –
Cc1sc(C(=O)c2cncnc2N[C@@H]2C[C@H](COS(N)(=O)=O)[C@@H](O)C2)cc1C(N)c1cccc(Cl)c1 (some centres undefined) | > 1000 nM | 235 nM | – | – | – | 0.2 nM | 16 nM | 19 nM | 38 nM | – | – | –
NS(=O)(=O)OC[C@H]1C[C@@H](Nc2ncncc2C(=O)c2cc([C@@H]3OCCc4ccccc43)cs2)C[C@@H]1O | > 1000 nM | 198 nM | – | – | – | 0.4 nM | 4 nM | 5 nM | 39 nM | – | – | –
NS(=O)(=O)OC[C@H]1C[C@@H](Nc2ncncc2C(=O)c2cc(C(O)c3cccc(Cl)c3)cs2)C[C@@H]1O (stereo in doubt; 31) | – | 216 nM | – | – | – | 0.2 nM | 55 nM | 43 nM | 955 nM | – | – | –
NS(=O)(=O)OC[C@H]1C[C@@H](Nc2ncncc2C(=O)c2cc(C(O)c3cccc(Cl)c3)cs2)C[C@@H]1O (stereo in doubt; 30) | > 1000 nM | 114 nM | – | – | – | 1 nM | 660 nM | 1210 nM | > 10000 nM | – | – | –

Continued, in another order:

IC50 [2] | IC50 [3] | IC50 [9] | IC50 [10] | IC50 [12] | SMILES | IC50 [1] | IC50 [4] | IC50 [5] | IC50 [6] | IC50 [7] | IC50 [8] | IC50 [11]
> 1000 nM | > 1000 nM | – | – | – | NS(=O)(=O)OC[C@H]1C[C@@H](Nc2ncncc2C(=O)c2cc(C3NCCc4ccc(Cl)cc43)cs2)C[C@@H]1O (some centres undefined) | 0.8 nM | 27 nM | 167 nM | 142 nM | – | – | –
> 1000 nM | 102 nM | – | – | – | Cc1sc(C(=O)c2cncnc2N[C@@H]2C[C@H](COS(N)(=O)=O)[C@@H](O)C2)cc1C1OCCc2ccccc21 (some centres undefined) | 0.3 nM | 6 nM | 4 nM | 14 nM | – | – | –
> 1000 nM | 681 nM | – | – | – | NS(=O)(=O)OC[C@H]1C[C@@H](Nc2ncncc2C(=O)c2cc(Cc3cccc(Cl)c3)c(Cl)s2)C[C@@H]1O | 3.6 nM | 108 nM | 184 nM | 1400 nM | – | – | –
> 1000 nM | 341 nM | – | – | – | NS(=O)(=O)OC[C@H]1C[C@@H](Nc2ncncc2C(=O)c2cc(C(O)c3cccc(Cl)c3)c(Cl)s2)C[C@@H]1O (some centres undefined) | 0.3 nM | 9 nM | 17 nM | 70 nM | – | – | –
> 1000 nM | 203 nM | – | – | – | Cc1sc(C(=O)c2cncnc2N[C@@H]2C[C@H](COS(N)(=O)=O)[C@@H](O)C2)cc1C1OCCc2ccc(Cl)nc21 (some centres undefined) | 0.1 nM | 20 nM | 18 nM | 89 nM | – | – | –
> 1000 nM | > 1000 nM | – | – | – | NS(=O)(=O)OC[C@H]1C[C@@H](Nc2ncncc2C(=O)c2cc(C3OCCc4ccc(Cl)cc43)c(Cl)s2)C[C@@H]1O (some centres undefined) | 1 nM | 8 nM | 10 nM | 14 nM | – | – | –
> 1000 nM | > 1000 nM | – | – | – | NS(=O)(=O)OC[C@H]1C[C@@H](Nc2ncncc2C(=O)c2cc(C3NCCc4ccc(Cl)cc43)c(Cl)s2)C[C@@H]1O (some centres undefined) | 0.4 nM | 7 nM | 9 nM | 17 nM | – | – | –
> 1000 nM | 450 nM | – | – | – | NS(=O)(=O)OC[C@H]1C[C@@H](Nc2ncncc2C(=O)c2cc(C3OCCc4ccc(Cl)cc43)cs2)C[C@@H]1O (some centres undefined) | 0.5 nM | 8 nM | 7 nM | 22 nM | – | – | –
> 1000 nM | 64 nM | – | – | – | Cc1sc(C(=O)c2cncnc2N[C@@H]2C[C@H](COS(N)(=O)=O)[C@@H](O)C2)cc1C(O)c1cccc(Cl)c1 (some centres undefined) | 0.3 nM | 6 nM | 8 nM | 21 nM | – | – | –
> 1000 nM | 340 nM | – | – | – | NS(=O)(=O)OC[C@H]1C[C@@H](Nc2ncncc2C(=O)c2cc(C(O)c3cccc(Cl)n3)c(Cl)s2)C[C@@H]1O (some centres undefined) | 0.2 nM | 14 nM | 16 nM | 142 nM | – | – | –
> 1000 nM | > 1000 nM | – | – | – | NS(=O)(=O)OC[C@H]1C[C@@H](Nc2ncncc2C(=O)c2cc(C3NCCc4ccccc43)cs2)C[C@@H]1O (some centres undefined) | 1 nM | 78 nM | 365 nM | 503 nM | – | – | –
> 1000 nM | 32 nM | – | – | – | Cc1sc(C(=O)c2cncnc2N[C@@H]2C[C@H](COS(N)(=O)=O)[C@@H](O)C2)cc1Cc1cccc(Cl)c1 | 1.2 nM | 19 nM | 66 nM | 403 nM | – | – | –
> 1000 nM | 861 nM | – | – | – | NC(c1cccc(Cl)c1)c1cc(C(=O)c2cncnc2N[C@@H]2C[C@H](COS(N)(=O)=O)[C@@H](O)C2)sc1Cl (some centres undefined) | 0.4 nM | 10 nM | 17 nM | 39 nM | – | – | –

Source: ChEMBL document CHEMBL4834402, “Discovery of TAK-981, a First-in-Class Inhibitor of SUMO-Activating Enzyme for the Treatment of Cancer” (J Med Chem, 2021)
